# Calls of active or inactive are those of the source. No cut-off for these calls is given here.
# Experiments:
# [1] = target: Acetylcholinesterase (Electrophorus electricus, UniProt O42275); test: Inhibition of electric eel AChE using acetylthiocholine iodide as substrate preincubated with enzyme for 6 mins followed by substrate addition and measured for 180 secs by Ellman's method
# [2] = target: T1, Amine oxidase [flavin-containing] A (Homo sapiens, UniProt P21397); test: Inhibition of recombinant human MAO- A using p-tyramine as substrate at 100 uM preincubated with enzyme for 15 mins followed incubation with substrate for 20 mins by Amplex red reagent based fluorescence based analysis relative to control; settings: time 35 min
# T1 sequence (P21397 whole entry): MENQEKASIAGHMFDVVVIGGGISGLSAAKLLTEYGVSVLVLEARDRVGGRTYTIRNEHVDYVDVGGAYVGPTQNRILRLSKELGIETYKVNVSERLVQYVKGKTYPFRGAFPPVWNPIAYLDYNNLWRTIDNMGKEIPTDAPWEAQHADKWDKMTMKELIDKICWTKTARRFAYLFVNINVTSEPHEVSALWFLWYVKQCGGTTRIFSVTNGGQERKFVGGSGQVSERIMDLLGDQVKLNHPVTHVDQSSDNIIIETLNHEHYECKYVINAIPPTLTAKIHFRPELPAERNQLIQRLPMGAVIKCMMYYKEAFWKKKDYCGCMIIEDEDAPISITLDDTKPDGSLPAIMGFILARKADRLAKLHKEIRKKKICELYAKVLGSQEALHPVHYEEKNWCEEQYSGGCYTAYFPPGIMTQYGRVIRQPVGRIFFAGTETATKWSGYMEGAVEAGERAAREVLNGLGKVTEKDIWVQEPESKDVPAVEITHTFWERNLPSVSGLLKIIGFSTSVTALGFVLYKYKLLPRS
# In short: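 Human MAO-A (1.1 µg protein, activity set to oxidize 165 pmol p-tyramine/min) was preincubated with compound in 0.05 M potassium phosphate pH 7.4 at 37 °C for 15 min in the dark. The reaction was started with 2 mM p-tyramine, 2 U/mL HRP and 200 µM Amplex Red for 20 min at 37 °C. Fluorescence was read at ex 545/em 590 nm, and inhibition was calculated against the uninhibited control after background subtraction.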
# [3] = target: T2, Amine oxidase [flavin-containing] B (Homo sapiens, UniProt P27338)
# T2 sequence (P27338 whole entry): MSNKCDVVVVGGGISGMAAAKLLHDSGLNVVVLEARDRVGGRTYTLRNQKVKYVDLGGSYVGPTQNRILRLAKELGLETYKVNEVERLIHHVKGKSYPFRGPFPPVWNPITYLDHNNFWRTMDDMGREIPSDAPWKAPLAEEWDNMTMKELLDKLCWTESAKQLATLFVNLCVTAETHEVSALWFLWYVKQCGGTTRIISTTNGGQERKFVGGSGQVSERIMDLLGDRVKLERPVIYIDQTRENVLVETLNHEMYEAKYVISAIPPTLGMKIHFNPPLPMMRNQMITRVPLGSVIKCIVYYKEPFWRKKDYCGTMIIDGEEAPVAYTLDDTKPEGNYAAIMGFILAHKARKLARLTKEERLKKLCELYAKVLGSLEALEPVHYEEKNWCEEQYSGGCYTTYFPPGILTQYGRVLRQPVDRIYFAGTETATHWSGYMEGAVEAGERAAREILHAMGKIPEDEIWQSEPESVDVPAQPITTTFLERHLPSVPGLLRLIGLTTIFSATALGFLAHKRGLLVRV
# [4] = organism: Homo sapiens; test: Selectivity for recombinant human MAO-B over recombinant human MAO-A
# [5] = target: Cholinesterase (Equus caballus, UniProt P81908); test: Inhibition of equine serum BuChE using butyrylthiocholine iodide as substrate preincubated with enzyme for 6 mins followed by substrate addition and measured for 180 secs by Ellman's method
# Chain of Cholinesterase (P81908 whole entry): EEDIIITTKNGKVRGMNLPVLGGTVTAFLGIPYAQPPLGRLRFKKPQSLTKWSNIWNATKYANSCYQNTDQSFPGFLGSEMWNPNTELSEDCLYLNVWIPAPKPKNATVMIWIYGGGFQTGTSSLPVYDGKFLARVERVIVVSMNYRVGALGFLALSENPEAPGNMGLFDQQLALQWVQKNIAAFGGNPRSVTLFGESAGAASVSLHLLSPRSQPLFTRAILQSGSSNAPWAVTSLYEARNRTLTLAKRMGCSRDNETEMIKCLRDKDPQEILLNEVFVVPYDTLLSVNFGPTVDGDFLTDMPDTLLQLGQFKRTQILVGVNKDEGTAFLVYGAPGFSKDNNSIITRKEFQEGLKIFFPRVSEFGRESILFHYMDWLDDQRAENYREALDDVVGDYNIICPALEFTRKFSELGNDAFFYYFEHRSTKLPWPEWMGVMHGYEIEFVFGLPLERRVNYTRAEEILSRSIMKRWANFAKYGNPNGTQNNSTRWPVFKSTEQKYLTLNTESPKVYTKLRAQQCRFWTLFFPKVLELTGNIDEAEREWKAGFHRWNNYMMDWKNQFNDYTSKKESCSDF
# In short: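 Ellman assay. Enzyme at 0.12 U/mL in 50 mM Tris-HCl pH 8.0 with 0.1% w/v BSA, plus 1.5 mM DTNB, preincubated with compound (0.001-100 μM, diluted from DMSO stock into Tris buffer with MgCl₂/NaCl) at 37 °C for 6 min. Then 15 mM butyrylthiocholine iodide was added, and absorbance at 405 nm was read at 0, 60, 120 and 180 s. IC50 from nonlinear regression of log concentration-response curves; at least three experiments in triplicate.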
# [6] = Selectivity index, ratio of IC50 for equine serum BuChE to IC50 for electric eel AChE by Ellman's method
# [7] = tested on: PC-12; test: Cytotoxicity against rat PC12 cells assessed as cell viability at 1 to 50 uM measured after 24 hrs by MTT assay; assay type: cell-based; settings: pc-12, 24 h, dose 1-50 µM
# In short: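 PC12 cells were grown at 37 °C, 5% CO₂ in DMEM with 10% bovine calf serum and penicillin/streptomycin, then seeded at 10,000 cells/well. At the required confluence they were switched to serum-free medium with compound for 24 h. Viability was read by MTT (4 h at 37 °C), with formazan dissolved in DMSO.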
# [8] = in vitro; settings: PAMPA
# [9] = target: T1, Amine oxidase [flavin-containing] A; test: Inhibition of recombinant human MAO- A using p-tyramine as substrate preincubated with enzyme for 15 mins followed incubation with substrate for 20 mins by Amplex red reagent based fluorescence based analysis
# [10] = target: Acetylcholinesterase (Electrophorus electricus) (UniProt O42275); test: Mixed-type inhibition of electric eel AChE using varying concentration of acetylthiocholine iodide as substrate at 0.185 to 0.74 uM by Lineweaver-burk plot analysis; settings: dose microM 0.185-0.74
# Chain of Acetylcholinesterase (Electrophorus electricus) (O42275 24-633 limits assumed): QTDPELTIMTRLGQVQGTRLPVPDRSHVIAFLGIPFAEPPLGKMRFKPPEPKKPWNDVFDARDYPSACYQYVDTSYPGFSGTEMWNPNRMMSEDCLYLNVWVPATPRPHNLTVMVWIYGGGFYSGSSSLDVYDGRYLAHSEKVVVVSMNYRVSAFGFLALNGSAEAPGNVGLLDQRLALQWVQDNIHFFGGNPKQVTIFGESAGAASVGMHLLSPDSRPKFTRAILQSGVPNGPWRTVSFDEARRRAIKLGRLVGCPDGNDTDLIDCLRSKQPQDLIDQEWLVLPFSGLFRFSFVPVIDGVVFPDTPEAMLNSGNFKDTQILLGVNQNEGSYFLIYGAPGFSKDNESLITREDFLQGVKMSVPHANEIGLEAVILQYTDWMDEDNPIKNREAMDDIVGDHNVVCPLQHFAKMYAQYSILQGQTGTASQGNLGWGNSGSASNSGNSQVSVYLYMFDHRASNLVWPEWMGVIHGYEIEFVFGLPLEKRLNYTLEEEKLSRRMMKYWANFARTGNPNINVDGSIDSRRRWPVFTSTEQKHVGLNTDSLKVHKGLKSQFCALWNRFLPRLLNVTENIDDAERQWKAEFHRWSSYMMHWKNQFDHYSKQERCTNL
# [11] = target: T2, Amine oxidase [flavin-containing] B; test: Competitive inhibition of recombinant human MAO-B using varying concentration of p-tyramine as substrate at 0.13 to 0.54 uM by Lineweaver-burk plot analysis; settings: dose 0.13-0.54 µM
# In short: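 Preincubation-free kinetic run with human MAO-B: initial oxidation rates of p-tyramine measured at six substrate concentrations without inhibitor and with three inhibitor concentrations (0.54, 0.27, 0.13 μM). Activity was read by the Amplex Red/horseradish peroxidase fluorescence method. Plots were fitted by weighted least-squares analysis, assuming the variance of v is a constant percentage of v.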
# [12] = target: Cholinesterase (Equus caballus) (UniProt P81908); test: Competitive inhibition of equine serum BuChE […] using varying concentrations of butyrylthiocholine iodide as substrate at 2.6 to 10.5 uM by Lineweaver-burk plot analysis; settings: dose microM 2.6-10.5
# Chain of Cholinesterase (Equus caballus) (P81908 whole entry): as the sequence (P81908 whole entry) above
# Chain of Acetylcholinesterase (O42275 whole entry): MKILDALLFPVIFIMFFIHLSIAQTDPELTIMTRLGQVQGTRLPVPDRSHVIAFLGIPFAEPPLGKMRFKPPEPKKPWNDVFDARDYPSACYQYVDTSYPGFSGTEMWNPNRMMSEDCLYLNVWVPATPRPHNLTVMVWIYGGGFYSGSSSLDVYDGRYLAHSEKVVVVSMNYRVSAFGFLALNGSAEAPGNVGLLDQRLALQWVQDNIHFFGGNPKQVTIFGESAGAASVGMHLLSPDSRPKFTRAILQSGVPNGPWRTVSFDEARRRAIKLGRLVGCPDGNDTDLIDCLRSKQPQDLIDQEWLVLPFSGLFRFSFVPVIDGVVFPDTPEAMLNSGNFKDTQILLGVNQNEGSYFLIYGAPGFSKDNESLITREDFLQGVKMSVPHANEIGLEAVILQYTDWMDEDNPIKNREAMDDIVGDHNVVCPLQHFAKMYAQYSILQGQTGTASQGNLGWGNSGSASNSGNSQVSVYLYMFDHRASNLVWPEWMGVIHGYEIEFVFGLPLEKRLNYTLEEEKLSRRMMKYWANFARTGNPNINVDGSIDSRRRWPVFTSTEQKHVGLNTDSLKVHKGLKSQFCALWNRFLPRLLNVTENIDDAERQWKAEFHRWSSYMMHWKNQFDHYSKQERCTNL
SMILES,IC50 [1] [µM],inhibition at 100 µM [2] [%],IC50 [3] [µM],Selectivity ratio [4],IC50 [5] [µM],Ratio IC50 [6],Activity [7],Papp at 16 h [8] [×10⁻⁶ cm/s],IC50 [9] [µM],inhibition [10],inhibition (INH) [11],inhibition [12]
O=C(NC1CCN(Cc2ccccc2)CC1)c1cc(=O)c2ccccc2o1,5.69,29.7,33.3,> 3.1,27.9,7.6,–,–,–,–,–,–
O=C(NCCC1CCN(Cc2ccccc2)CC1)c1coc2cc(Br)ccc2c1=O,0.154,30.3,29.5,> 3.4,1.24,11.9,–,–,–,–,–,–
COc1ccc2occ(C(=O)NC3CCN(Cc4ccccc4)CC3)c(=O)c2c1,10.1,7.5,46.3,> 2.1,24.4,2.4,–,–,–,–,–,–
O=C(NCCC1CCN(Cc2ccccc2)CC1)c1cc(=O)c2ccccc2o1,0.31,29.5,20,> 4.9,1.54,4.9,–,–,–,–,–,–
COc1ccc2occ(C(=O)NCCC3CCN(Cc4ccccc4)CC3)c(=O)c2c1,0.033,72.4,11.2,< 8.9,0.45,13.7,Non-Toxic,16.7,–,–,–,–
O=C(NCCC1CCN(Cc2ccccc2)CC1)c1coc2ccc(OCc3ccccc3)cc2c1=O,0.37,–,0.272,247,5.24,14.2,Non-Toxic,5.4,67.2,Active,Active,Active
O=C(NC1CCN(Cc2ccccc2)CC1)c1coc2ccc(Br)cc2c1=O,1.57,35.5,22.8,> 4.4,9.45,6.1,–,–,–,–,–,–
COc1ccc2c(=O)c(C(=O)NC3CCN(Cc4ccccc4)CC3)coc2c1,1.58,37.4,28.6,> 3.5,9.78,6.2,–,–,–,–,–,–
O=C(NCCC1CCN(Cc2ccccc2)CC1)c1coc2ccccc2c1=O,0.069,68.6,35.3,< 2.8,0.6,8.7,–,–,–,–,–,–
O=C(NC1CCN(Cc2ccccc2)CC1)c1coc2ccccc2c1=O,2.96,63.8,17.7,< 5.6,18.7,6.3,–,15.6,–,–,–,–
Cc1ccc2occ(C(=O)NC3CCN(Cc4ccccc4)CC3)c(=O)c2c1,1.74,48.1,19.5,> 5.1,15.3,8.8,–,–,–,–,–,–
COc1ccc2c(=O)c(C(=O)NCCC3CCN(Cc4ccccc4)CC3)coc2c1,0.145,32.4,30.9,> 3.2,0.52,3.7,–,–,–,–,–,–
O=C(NCCC1CCN(Cc2ccccc2)CC1)c1coc2ccc(Br)cc2c1=O,0.104,48.2,26.1,> 3.8,1.17,11.3,–,–,–,–,–,–
O=C(NC1CCN(Cc2ccccc2)CC1)c1coc2cc(Br)ccc2c1=O,9.23,31.6,19.7,> 5.1,18.2,1.2,–,–,–,–,–,–
O=C(NC1CCN(Cc2ccccc2)CC1)c1coc2ccc(OCc3ccccc3)cc2c1=O,1.85,–,0.035,211,12.4,6.7,Non-Toxic,4.6,11.6,–,–,–
Cc1ccc2occ(C(=O)NCCC3CCN(Cc4ccccc4)CC3)c(=O)c2c1,0.11,30.6,52.5,> 1.9,0.91,8.3,–,–,–,–,–,–
